Laboratory results reported in article PMC5299595 (Fitoterapia, 2016).
“Also recorded” adds a separate entry of the source. Counter-ions that a name gives are not always drawn. Like-named read-outs stand apart in the source and are kept apart here.

Columns and labels:
[1] = test system: nicAchRs in SH-SY5Y cells; assay: 45Ca2+ entry in SH-SY5Y cells; format: cell-based, human
α4β2- and α7-nicAchRs [2] = conditions: α7 vs α4β2, based on comparison of Ki's
α4β2- and α7-nicAchRs [3] = conditions: previously reported, ref Littleton et al. (2005) [15], cited from earlier work
α4β2-nicAchR [4] = conditions: read-out: Ki α4β2-nicAchR, cited from earlier work
α7-nicAchR [5] = conditions: read-out: Ki α7-nicAchR, cited from earlier work
DAT [6] = molecular target: T1, DAT (Rattus norvegicus, UniProt P23977); conditions: cited from earlier work
[7] = DPPH free radical scavenging assay; conditions: read-out: EC50, DPPH free radical scavenging; DPPH 300 μM, 5 minutes
[8] = test system: rat striatal slices preloaded with [3H]-DA; conditions: cited from earlier work
mice = conditions: cited from earlier work
nicAchRs = assay: [3H]-epibatidine competition binding in rat cortical membranes; conditions: read-out: Ki, [3H]-epibatidine binding
α4β2-nicAchR [9] = molecular target: α4β2-nicAchR (Rattus norvegicus, UniProt P09483+P12390); assay: [3H]-cytisine competition binding in rat cortical membranes; conditions: read-out: Ki, [3H]-cytisine binding (α4β2-nicAchR)
α7-nicAchR [10] = molecular target: α7-nicAchR (Rattus norvegicus, UniProt Q05941); assay: [3H]-MLA competition binding in rat hippocampal membranes; conditions: read-out: Ki, [3H]-MLA binding (α7-nicAchR)
DAT [11] = molecular target: T1, DAT; assay: [3H]-GBR12935 competition binding in rat striatal membranes; conditions: read-out: Ki, [3H]-GBR12935 binding
Summary of the method: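 Striatal tissue homogenised in 120 mM NaCl/50 mM Tris-HCl (pH 7.4), spun at 25,000 × g for 20 min at 4°C, then washed thrice in the same buffer plus 0.01% FBS. Membranes (1 mg/ml final) preincubated 15 min with test compound (final 1.0 mM – 0.1 nM; DMSO <0.1%). 1 nM [3H]-GBR12935 then added for 1 h at room temperature. GF/B filtration and scintillation counting; non-specific binding defined with 10 μM GBR12909.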

DAT [12] = molecular target: T1, DAT; assay: DAT-mediated [3H]-DA uptake in rat striatal synaptosomes; format: biochemical; conditions: read-out: IC50, DAT-mediated [3H]-DA uptake
Summary of the method: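 Striata from CO2-anaesthetised adult male Sprague-Dawley rats (200–250 g) homogenised in pH 7.4 HEPES uptake buffer (100 μM pargyline, 0.32 M sucrose). Synaptosomes taken as the 16,000 × g pellet after a 1,000 × g spin. Test compound (final 1 mM – 0.1 nM; DMSO ≤1.0%) preincubated 10 min at 37°C. [3H]-DA (15–30 nM final) uptake for 5 min at 37°C, stopped on ice, GF/C filtration, scintillation counting. Non-specific uptake defined with 10 μM GBR-12909.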

[13] = test system: rat striatal slices preloaded with [3H]-DA; assay: Fractional [3H] release from [3H]-DA preloaded superfused rat striatal slices; format: cell-based
Summary of the method: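 Rat coronal striatal slices (500 μm, 6–8 mg) equilibrated 30 min at 34°C in oxygenated Krebs' buffer (pH 7.4), then preloaded with 0.1 μM [3H]-DA for 30 min. Superfused at 34°C, 1 ml/min, with buffer containing 10 μM pargyline and 10 μM nomifensine. Two 4-min basal samples taken after 60 min. Test compound (10, 100 or 1000 μM) then perfused per chamber, or 100 μM given after 20 min of 10 μM MEC or vehicle. Compared with vehicle-treated slices by Bonferroni post-hoc test; n = 4–10 rats.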

DAT [14] = molecular target: T1, DAT; format: in vivo
Summary of the method: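 High-speed chronoamperometry with Nafion-coated carbon fibre microelectrodes in the dorsal striatum of isoflurane-anaesthetised rats. Clearance of locally applied exogenous DA used to gauge DAT function, and test compound also applied locally in the striatum.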

[15] = PubChem data; cited from earlier work
cats = conditions: intravenous; cited from earlier work
rabbits = conditions: intravenous; cited from earlier work

## CN1CCC[C@H]1c1cccnc1 [Nicotine, (−)-nicotine]
[1]; 10 μM, LCaq experiments (Fig. 1A)
  45Ca2+ entry, increase above basal: 374.4%
[1]; 10 μM, lobinaline experiments (Fig. 6A)
  45Ca2+ entry, increase above basal: 196.6%
α4β2- and α7-nicAchRs [2]
  NicAchR Selectivity (-fold difference): 1508 -fold
α4β2- and α7-nicAchRs [3]
  DDR value: 13.00 ^6
α4β2- and α7-nicAchRs [3]; listed as nicotine
  DDR value: 13.00
α4β2-nicAchR [4]; ref Rueter et al. (2006)
  Ki: 0.00096 µM
α7-nicAchR [5]; ref Rueter et al. (2006)
  Ki: 1.45 µM
DAT [6]; rat striatal synaptosomes
  Activity at the DAT: inactive

## CN1[C@@H](CC(=O)c2ccccc2)CCC[C@H]1C[C@H](O)c1ccccc1 [Lobeline, (−)-lobeline hydrochloride]
[7]
  EC50: 229 µM
α4β2- and α7-nicAchRs [2]
  NicAchR Selectivity (-fold difference): 1565 -fold
α4β2- and α7-nicAchRs [3]
  DDR value: 6.27 ^6
α4β2- and α7-nicAchRs [3]; listed as lobeline
  DDR value: 6.27
[8]
  MEC sensitivity of evoked fractional [3H] release: MEC-insensitive
α4β2-nicAchR [4]; ref Hojahmat et al. (2010)
  Ki: 0.004 µM
α7-nicAchR [5]; ref Hojahmat et al. (2010)
  Ki: 6.26 µM
DAT [6]; read-out: IC50, DAT inhibition
  IC50: 28.2 to 80 µM
mice; mouse, in vivo, sc
  minimal lethal dose: 300 mg/kg

## O=c1c(O)c(-c2ccc(O)c(O)c2)oc2cc(O)cc(O)c12 [Quercetin]
[7]
  EC50: 11.2 µM

## c1cncc([C@@H]2CCCCN2)c1 [anabasine]
α4β2- and α7-nicAchRs [3]
  DDR value: 4.16
α4β2-nicAchR [4]
  Ki: 0.065 µM
α7-nicAchR [5]
  Ki: 0.058 µM

## CN1CCCC2C(c3ccccc3)C(C3=NCCCC3)C(c3ccccc3)CC21 (stereo not drawn) [Lobinaline, lobinaline]
nicAchRs
  Ki: 16.2 µM
α4β2-nicAchR [9]
  Ki: 1.07 µM
α7-nicAchR [10]
  Ki: 67.5 µM
DAT [11]
  Ki: 2.54 µM
[1]; 1 mM
  45Ca2+ entry, increase above basal: 41.6%
[1]; 1 mM concomitantly with NIC 10 μM
  45Ca2+ entry, increase above basal: 115.7%
[1]; 1 mM with MEC 1 μM
  Effect of MEC on compound-induced 45Ca2+ entry: completely abolished
DAT [12]
  IC50: 12 µM
[7]
  EC50: 18 µM
[13]; 10 μM
  Fractional [3H] release vs vehicle: not significantly increased
[13]; 100 μM after 10 μM MEC pretreatment for 20 minutes
  Fractional [3H] release vs vehicle after MEC pretreatment: not significantly different; also recorded: no significant difference
[13]; 100 μM, 8 minutes after treatment, MEC experiment set
  Fractional [3H] release, greater than vehicle: 160%
[13]; 100 μM, maximum 12 minutes post-treatment, concentration-response studies
  Maximum fractional [3H] release, greater than vehicle treated: 186%
[13]; 100 μM, maximum 16 minutes after treatment, MEC experiment set
  Maximum fractional [3H] release, greater than vehicle treated controls: 262%
[13]; 1000 μM, maximum 8 minutes post-treatment
  Maximum fractional [3H] release, greater than vehicle treated: 494%
DAT [14]; local application in striatum
  Time after ejection at which effects on DA clearance are no longer significant: 3 to 5 min
DAT [14]; locally applied from a micropipette, n = 10, data not shown
  Direct effect on electrochemical DA signal when locally applied alone: no direct effects
α4β2- and α7-nicAchRs [2]
  NicAchR Selectivity (-fold difference): 63 -fold
[15]
  hydrogen bond acceptors: 2
  hydrogen bond donors: 0
  molar fractivity: 82.47
cats
  Effect on blood pressure: lower blood pressure
  Effect on respiration: unaffected
rabbits
  Effect on blood pressure: lower blood pressure
  Effect on respiration: unaffected
mice; subcutaneous administration in mice
  minimal lethal dose: 800 mg/kg

## CNC1(C)C2CCC(C2)C1(C)C (stereo not drawn) [MEC, mecamylamine (MEC) hydrochloride]
[1]; 1 μM alone
  Effect on 45Ca2+ entry: unaffected; also recorded: did not affect
